In ChEMBL document CHEMBL4020721 (Eur J Med Chem, 2017):

Key:
Cytochrome P450 2C19 = Cytochrome P450 2C19 (Homo sapiens, UniProt P33261); test: (§1) Reversible inhibition of CYP2C19 in human liver microsomes at 10 uM after 20 mins in presence of NADPH by LC-MS/MS analysis; assay type: ADME; details: microsomes, 20 min, 10 µM
CYP2D6 [1] = biological target: T1, CYP2D6 (Homo sapiens, UniProt P10635); test: Time dependent irreversible inhibition of CYP2D6 in human liver microsomes at 10 uM preincubated with compound followed by NADPH addition by LC-MS/MS analysis; assay type: ADME; details: liver microsomes
Method in brief: (§2)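 HLM (0.2 mg/ml) with 10 µM compound were preincubated 0, 5, 10 or 20 min at 37°C with 1 mM NADPH or PBS. Substrate cocktail (halved concentrations) plus NADPH was then added for 10 min. Metabolites were measured by LC-MS/MS. Kobs is the slope of relative activity versus preincubation time.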

[2] = Drug recovery in human liver microsomes at 1 uM measured after 30 mins by LC-MS/MS analysis; assay type: ADME, microsome; details: liver microsomes, read-out: Drug recovery
Method in brief: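 Liver microsomes (0.5 mg/ml) were incubated with 1 µM compound at 37°C in 100 mM phosphate buffer pH 7.4 without NADPH for 30 min. Reactions were quenched with acetonitrile/tinidazole internal standard and analysed by LC-MS/MS. Recovery (%) was taken from the compound/internal standard peak area ratio.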

CYP1A2 [3] = biological target: T2, CYP1A2 (Homo sapiens, UniProt P05177); test: Time dependent irreversible inhibition of CYP1A2 in human liver microsomes at 10 uM preincubated with compound followed by NADPH addition by LC-MS/MS analysis; assay type: ADME; details: liver microsomes; method in brief: as §2
T2 sequence (P05177 whole entry): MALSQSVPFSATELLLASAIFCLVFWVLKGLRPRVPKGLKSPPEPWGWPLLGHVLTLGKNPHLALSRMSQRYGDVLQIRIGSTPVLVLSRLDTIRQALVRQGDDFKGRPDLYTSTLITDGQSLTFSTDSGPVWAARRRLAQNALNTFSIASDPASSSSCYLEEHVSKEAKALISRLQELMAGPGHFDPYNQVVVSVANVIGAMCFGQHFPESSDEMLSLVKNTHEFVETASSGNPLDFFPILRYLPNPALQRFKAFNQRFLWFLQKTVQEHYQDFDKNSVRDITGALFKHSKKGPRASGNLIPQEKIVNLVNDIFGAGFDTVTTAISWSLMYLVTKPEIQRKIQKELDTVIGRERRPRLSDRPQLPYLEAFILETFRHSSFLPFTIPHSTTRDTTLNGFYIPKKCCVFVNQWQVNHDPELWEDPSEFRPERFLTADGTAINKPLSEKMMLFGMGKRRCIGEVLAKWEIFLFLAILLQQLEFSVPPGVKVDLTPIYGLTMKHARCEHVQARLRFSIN

CYP2C9 [4] = biological target: T3, CYP2C9 (Homo sapiens, UniProt P11712); test: Time dependent irreversible inhibition of CYP2C9 in human liver microsomes at 10 uM preincubated with compound followed by NADPH addition by LC-MS/MS analysis; assay type: ADME; details: liver microsomes; method in brief: as §2
[5] = Drug recovery in rat liver microsomes at 1 uM measured after 30 mins by LC-MS/MS analysis; assay type: ADME, microsome; details: liver microsomes, read-out: Drug recovery
CYP2C19 [6] = biological target: T4, CYP2C19 (Homo sapiens, UniProt P33261); test: Time dependent irreversible inhibition of CYP2C19 in human liver microsomes at 10 uM preincubated with compound followed by NADPH addition by LC-MS/MS analysis; assay type: ADME; method in brief: as §2
CYP3A4 [7] = biological target: T5, CYP3A4 (Homo sapiens, UniProt P08684); test: Time dependent irreversible inhibition of CYP3A4 in human liver microsomes at 10 uM preincubated with compound followed by NADPH addition by LC-MS/MS analysis; assay type: ADME; details: liver microsomes; method in brief: as §2
NCI-H1993 = test: Growth inhibition of human NCI-H1993 cells after 72 hrs by CCK-8 assay; assay type: functional, cell-based; details: Homo sapiens, NCI-H1993, 72 h
[8] = Intrinsic clearance in monkey liver microsomes assessed per mg protein at 1 uM preincubated for 5 mins followed by NADPH addition measured after 5 to 30 mins by LC-MS/MS analysis; details: for microsomal CLint at 1 µM: liver microsomes, read-out: CLH
Cytochrome P450 2C9 = Cytochrome P450 2C9 (Homo sapiens, UniProt P11712); test: (§3) Reversible inhibition of CYP2C9 in human liver microsomes at 10 uM after 20 mins by in presence of NADPH LC-MS/MS analysis; assay type: ADME; details: microsomes, 20 min, 10 µM
[9] = Drug recovery in monkey liver microsomes at 1 uM measured after 30 mins by LC-MS/MS analysis
[10] = Intrinsic clearance in rat liver microsomes assessed per mg protein at 1 uM preincubated for 5 mins followed by NADPH addition measured after 5 to 30 mins by LC-MS/MS analysis; assay type: ADME, microsome; details: read-out: CLH
Method in brief: (§4)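 Microsomes (0.5 mg/ml) with 1 µM compound were preincubated 5 min at 37°C in 100 mM phosphate buffer pH 7.4, then started with 1 mM NADPH. Samples were taken at 0, 5, 10 and 30 min, quenched with acetonitrile/tinidazole and run by LC-MS/MS. CLint = k / microsomal protein concentration. Midazolam was the positive control.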

SNU-5 = test: Growth inhibition of human SNU5 cells after 72 hrs by CCK-8 assay; assay type: functional, cell-based; details: Homo sapiens, SNU-5, 72 h
[11] = Intrinsic clearance in human liver microsomes assessed per mg protein at 1 uM preincubated for 5 mins followed by NADPH addition measured after 5 to 30 mins by LC-MS/MS analysis; assay type: ADME, microsome; details: read-out: CLH; method in brief: as §4
[12] = biological target: Hepatocyte growth factor receptor (Homo sapiens, UniProt P08581); test: Inhibition of c-MET (unknown origin) using TK substrate-biotin peptide as substrate preincubated for 5 to 10 mins followed by ATP addition measured after 30 mins by HTRF assay
Cytochrome P450 3A4 = Cytochrome P450 3A4 (Homo sapiens, UniProt P08684); test: (§5) Reversible inhibition of CYP3A4 in human liver microsomes at 10 uM after 20 mins in presence of NADPH by LC-MS/MS analysis; assay type: ADME; details: microsomes, 20 min, 10 µM
CYP2C19 [13] = biological target: T4, CYP2C19; test: as §1; assay type: ADME; details: liver microsomes
CYP1A2 [14] = biological target: T2, CYP1A2; test: Reversible inhibition of CYP1A2 in human liver microsomes at 10 uM after 20 mins in presence of NADPH by LC-MS/MS analysis; assay type: ADME
CYP2C9 [15] = biological target: T3, CYP2C9; test: as §3; assay type: ADME; details: liver microsomes
CYP3A4 [16] = biological target: T5, CYP3A4; test: as §5; assay type: ADME; details: liver microsomes
CYP2D6 [17] = biological target: T1, CYP2D6; test: Reversible inhibition of CYP2D6 in human liver microsomes at 10 uM after 20 mins in presence of NADPH by LC-MS/MS analysis; assay type: ADME; details: liver microsomes

Sequence of Cytochrome P450 2C19 (P33261 whole entry): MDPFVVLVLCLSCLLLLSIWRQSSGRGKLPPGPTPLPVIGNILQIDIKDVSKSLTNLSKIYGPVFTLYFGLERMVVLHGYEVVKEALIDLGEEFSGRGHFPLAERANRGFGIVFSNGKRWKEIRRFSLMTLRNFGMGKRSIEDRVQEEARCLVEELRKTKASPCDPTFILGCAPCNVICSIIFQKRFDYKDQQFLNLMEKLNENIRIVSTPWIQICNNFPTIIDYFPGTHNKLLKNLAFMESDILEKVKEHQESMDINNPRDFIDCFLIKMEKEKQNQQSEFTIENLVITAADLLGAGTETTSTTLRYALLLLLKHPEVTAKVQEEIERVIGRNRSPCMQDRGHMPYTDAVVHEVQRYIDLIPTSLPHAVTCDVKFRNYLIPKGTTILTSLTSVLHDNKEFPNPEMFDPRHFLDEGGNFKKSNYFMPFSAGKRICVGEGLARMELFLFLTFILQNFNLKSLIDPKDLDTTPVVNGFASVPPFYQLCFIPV
T4 sequence (P33261 whole entry): as above
Sequence of Cytochrome P450 2C9 (P11712 whole entry): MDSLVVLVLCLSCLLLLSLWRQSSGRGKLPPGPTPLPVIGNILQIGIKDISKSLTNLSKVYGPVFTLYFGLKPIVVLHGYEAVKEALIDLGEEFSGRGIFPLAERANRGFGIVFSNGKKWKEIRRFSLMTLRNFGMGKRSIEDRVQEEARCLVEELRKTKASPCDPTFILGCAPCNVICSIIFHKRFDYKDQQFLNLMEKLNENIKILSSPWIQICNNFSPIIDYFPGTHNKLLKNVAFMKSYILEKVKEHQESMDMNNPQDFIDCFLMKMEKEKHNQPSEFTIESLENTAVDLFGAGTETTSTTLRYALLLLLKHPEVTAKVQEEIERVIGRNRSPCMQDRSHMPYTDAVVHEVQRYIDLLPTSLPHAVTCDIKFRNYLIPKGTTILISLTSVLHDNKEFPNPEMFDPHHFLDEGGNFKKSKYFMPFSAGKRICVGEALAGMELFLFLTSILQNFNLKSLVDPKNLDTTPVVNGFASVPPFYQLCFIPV
T3 sequence (P11712 whole entry): as above
T1 sequence (P10635 whole entry): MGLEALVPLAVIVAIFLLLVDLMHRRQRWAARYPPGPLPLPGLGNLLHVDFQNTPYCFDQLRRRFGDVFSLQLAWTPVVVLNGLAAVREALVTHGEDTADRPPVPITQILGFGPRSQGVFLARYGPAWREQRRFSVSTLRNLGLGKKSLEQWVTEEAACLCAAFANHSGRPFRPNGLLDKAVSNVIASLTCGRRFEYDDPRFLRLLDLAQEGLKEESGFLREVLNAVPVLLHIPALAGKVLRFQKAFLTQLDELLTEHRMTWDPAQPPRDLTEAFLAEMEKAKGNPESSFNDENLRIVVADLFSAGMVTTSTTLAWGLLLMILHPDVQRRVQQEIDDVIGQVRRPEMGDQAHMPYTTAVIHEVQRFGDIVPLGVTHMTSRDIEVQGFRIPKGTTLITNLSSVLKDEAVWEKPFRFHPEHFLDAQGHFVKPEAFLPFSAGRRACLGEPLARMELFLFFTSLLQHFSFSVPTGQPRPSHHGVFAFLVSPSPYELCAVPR
T5 sequence (P08684 whole entry): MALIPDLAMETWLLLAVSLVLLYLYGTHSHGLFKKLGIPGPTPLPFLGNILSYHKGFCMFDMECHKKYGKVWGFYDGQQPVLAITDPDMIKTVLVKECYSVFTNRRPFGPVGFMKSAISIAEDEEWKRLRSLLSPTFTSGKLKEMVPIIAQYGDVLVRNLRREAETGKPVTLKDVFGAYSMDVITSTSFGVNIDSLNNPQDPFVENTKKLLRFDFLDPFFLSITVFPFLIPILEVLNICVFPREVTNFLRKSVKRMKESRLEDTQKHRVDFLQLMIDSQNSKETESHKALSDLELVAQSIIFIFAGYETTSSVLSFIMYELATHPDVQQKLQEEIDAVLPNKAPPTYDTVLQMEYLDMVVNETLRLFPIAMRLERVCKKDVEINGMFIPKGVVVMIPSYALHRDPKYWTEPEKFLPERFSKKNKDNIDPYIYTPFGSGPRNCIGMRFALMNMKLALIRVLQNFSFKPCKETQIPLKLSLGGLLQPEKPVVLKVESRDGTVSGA
Sequence of Hepatocyte growth factor receptor (P08581 whole entry): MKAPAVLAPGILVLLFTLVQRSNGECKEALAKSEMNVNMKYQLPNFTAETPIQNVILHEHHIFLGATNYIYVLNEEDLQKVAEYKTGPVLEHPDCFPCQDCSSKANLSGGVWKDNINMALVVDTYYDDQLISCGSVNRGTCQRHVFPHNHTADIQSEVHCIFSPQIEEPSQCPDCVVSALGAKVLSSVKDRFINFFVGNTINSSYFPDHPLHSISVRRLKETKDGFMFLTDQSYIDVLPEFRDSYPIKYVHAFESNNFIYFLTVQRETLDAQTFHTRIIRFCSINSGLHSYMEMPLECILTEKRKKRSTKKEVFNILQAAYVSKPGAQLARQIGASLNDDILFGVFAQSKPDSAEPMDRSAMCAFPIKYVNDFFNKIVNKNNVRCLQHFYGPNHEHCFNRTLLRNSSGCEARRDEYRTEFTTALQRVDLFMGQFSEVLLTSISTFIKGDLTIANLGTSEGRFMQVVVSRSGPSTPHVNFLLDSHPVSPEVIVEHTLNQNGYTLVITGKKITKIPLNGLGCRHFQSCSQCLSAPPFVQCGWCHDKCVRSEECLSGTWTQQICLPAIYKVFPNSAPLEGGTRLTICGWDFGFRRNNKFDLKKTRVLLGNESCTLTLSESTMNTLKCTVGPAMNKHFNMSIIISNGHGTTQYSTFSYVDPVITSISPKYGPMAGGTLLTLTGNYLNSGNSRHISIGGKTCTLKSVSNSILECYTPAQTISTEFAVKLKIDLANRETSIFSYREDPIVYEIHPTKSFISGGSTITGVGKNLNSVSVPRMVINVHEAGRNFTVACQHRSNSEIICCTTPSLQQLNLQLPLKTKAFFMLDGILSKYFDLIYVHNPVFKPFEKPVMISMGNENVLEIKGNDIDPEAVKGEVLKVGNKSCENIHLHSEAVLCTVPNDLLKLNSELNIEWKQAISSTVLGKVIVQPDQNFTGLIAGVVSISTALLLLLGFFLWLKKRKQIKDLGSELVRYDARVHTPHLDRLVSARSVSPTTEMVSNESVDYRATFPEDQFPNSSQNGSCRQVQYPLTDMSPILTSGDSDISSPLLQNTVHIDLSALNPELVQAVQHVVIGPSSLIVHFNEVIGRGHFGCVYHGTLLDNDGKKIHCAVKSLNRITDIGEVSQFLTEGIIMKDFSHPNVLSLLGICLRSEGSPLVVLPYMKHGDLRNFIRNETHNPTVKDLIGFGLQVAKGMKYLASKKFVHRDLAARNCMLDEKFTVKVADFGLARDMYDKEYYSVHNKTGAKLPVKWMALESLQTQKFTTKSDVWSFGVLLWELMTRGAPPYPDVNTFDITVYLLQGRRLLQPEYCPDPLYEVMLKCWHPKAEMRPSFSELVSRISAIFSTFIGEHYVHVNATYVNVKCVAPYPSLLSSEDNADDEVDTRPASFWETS
Sequence of Cytochrome P450 3A4 (P08684 whole entry): as the sequence (P08684 whole entry) above

SMILES | inhibition at 10 µM (CYP2D6 [1]) | remaining at 0.5 h, 1 µM [2] | inhibition at 10 µM (CYP1A2 [3]) | inhibition at 10 µM (CYP2C9 [4]) | remaining at 0.5 h, 1 µM [5] | inhibition at 10 µM (CYP2C19 [6]) | inhibition at 10 µM (CYP3A4 [7]) | IC50 (NCI-H1993) | microsomal CLint at 1 µM [8] | remaining at 0.5 h, 1 µM [9] | microsomal CLint at 1 µM [10] | IC50 (SNU-5) | microsomal CLint at 1 µM [11] | also measured
CC(c1ccc2ncc(-c3cnn(C)c3)cc2c1)n1nnc2ncc(-c3cnn(CCO)c3)nc21 (stereo not given) | < 50% | 105% | < 50% | < 50% | 104% | < 50% | < 50% | 0.2 nM | 16 µL/min/mg | 108% | 6 µL/min/mg | 1.8 nM | – | inhibition (INH) (Cytochrome P450 2C19): Active; inhibition (INH) (Cytochrome P450 2C9): Active
CC(c1c(F)cc2ncc(-c3ccc(F)cc3)cc2c1F)n1nnc2ncc(-c3ccncc3)nc21 (stereo not given) | – | – | – | – | – | – | – | 3.5 nM | – | – | – | 7.2 nM | – | –
C[C@@H](c1cc2cccnc2cc1F)n1cnc2ncc(-c3cnn(C)c3)nc21 | – | 92% | – | – | 79% | – | – | – | – | 1% | 49 µL/min/mg | – | 8 µL/min/mg | CLH ([8]; microsomes, 1 µM): Nd(Unstable)
CC(c1c(F)cc2ncc(-c3cnn(C)c3)cc2c1F)n1nnc2ncc(-c3cnn(CCO)c3)nc21 (stereo not given) | < 50% | 98% | < 50% | < 50% | 97% | < 50% | < 50% | 0.8 nM | 43 µL/min/mg | 102% | 20 µL/min/mg | 1.3 nM | 8 µL/min/mg | inhibition (INH) (Cytochrome P450 2C19): Active; inhibition (INH) (Cytochrome P450 2C9): Active
CC(c1ccc2ncc(-c3ccc(F)cc3)cc2c1)n1nnc2ncc(-c3ccncc3)nc21 (stereo not given) | – | 105% | – | – | 91% | – | – | 8.7 nM | 65 µL/min/mg | 97% | 56 µL/min/mg | 7 nM | 14 µL/min/mg | –
CNC(=O)c1ccc(-c2cnc3nnn(C(C)c4c(F)cc5ncc(-c6cnn(C)c6)cc5c4F)c3n2)cc1F (stereo not given) | < 50% | 92% | < 50% | < 50% | 95% | < 50% | < 50% | – | 187 µL/min/mg | 95% | 48 µL/min/mg | 0.9 nM | 5 µL/min/mg | inhibition (INH) (Cytochrome P450 2C19): Active; inhibition (INH) (Cytochrome P450 2C9): Active
CC(c1cc2cc(-c3ccc(F)cc3)cnc2cc1F)n1nnc2ncc(-c3ccncc3)nc21 (stereo not given) | – | – | – | – | – | – | – | 3.6 nM | – | – | – | 6.8 nM | – | –
CC(c1ccc2nc(-c3cnn(C)c3)ccc2c1)n1nnc2ncc(-c3ccc(N)cc3)nc21 (stereo not given) | – | – | – | – | – | – | – | – | – | – | – | – | – | IC50 [12]: > 100 nM
CC(c1ccc2nc(-c3cnn(C)c3)ccc2c1)n1nnc2ncc(-c3cnn(C)c3)nc21 (stereo not given) | – | – | – | – | – | – | – | – | – | – | – | – | – | IC50 [12]: > 100 nM
CNC(=O)c1ccc(-c2cnc3nnn(C(C)c4ccc5ncc(-c6cnn(C)c6)cc5c4)c3n2)cc1F (stereo not given) | < 50% | 115% | < 50% | < 50% | 114% | < 50% | < 50% | 0.5 nM | 16 µL/min/mg | 97% | 5 µL/min/mg | 0.6 nM | 1 µL/min/mg | inhibition (INH) (Cytochrome P450 3A4): Active
CNC(=O)c1ccc(-c2cnc3nnn(C(C)c4cc5cc(-c6cnn(C)c6)cnc5cc4F)c3n2)cc1F (stereo not given) | < 50% | 116% | < 50% | < 50% | 111% | < 50% | < 50% | 1.1 nM | 24 µL/min/mg | 69% | 12 µL/min/mg | 0.6 nM | 5 µL/min/mg | inhibition at 20 min, 10 µM (CYP2C19 [13]): < 50%; inhibition at 20 min, 10 µM (CYP1A2 [14]): < 50%; inhibition at 20 min, 10 µM (CYP2C9 [15]): < 50%; inhibition at 20 min, 10 µM (CYP3A4 [16]): < 50%; inhibition at 20 min, 10 µM (CYP2D6 [17]): < 50%
CC(c1ccc2ncc(-c3ccc(F)cc3)cc2c1)n1nnc2ncc(-c3cnn(C)c3)nc21 (stereo not given) | – | 105% | – | – | 97% | – | – | 1.2 nM | 112 µL/min/mg | 109% | 28 µL/min/mg | 2.2 nM | 16 µL/min/mg | –
CC(c1cc2cc(-c3ccc(F)cc3)cnc2cc1F)n1nnc2ncc(-c3cnn(C)c3)nc21 (stereo not given) | – | – | – | – | – | – | – | 4.1 nM | – | – | – | 2 nM | – | –
CNC(=O)c1ccc(-c2cnc3nnn(C(C)c4ccc5ncc(-c6ccc(F)cc6)cc5c4)c3n2)cc1F (stereo not given) | – | 104% | – | – | 97% | – | – | 4.2 nM | 119 µL/min/mg | 93% | 57 µL/min/mg | 3.7 nM | 15 µL/min/mg | –
CC(c1c(F)cc2ncc(-c3ccc(F)cc3)cc2c1F)n1nnc2ncc(-c3cnn(C)c3)nc21 (stereo not given) | – | – | – | – | – | – | – | 2.6 nM | – | – | – | 2.2 nM | – | –
